Source: ChEMBL document CHEMBL1828575, “Design, synthesis and antiproliferative activities of biarylolefins based on polyhydroxylated and carbohydrate scaffolds” (Eur J Med Chem, 2011)

Tests used:
Type in all cases: functional
[1] = tested on: COLO 205; experiment: Antitumor activity against human COLO205 cells after 48 hrs by SRB assay; settings: COLO 205, 48 h
Method in brief: (§1)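 NCI60 panel in RPMI 1640 with 5% FBS and 2 mM L-glutamine. Cells were plated at 5000–40,000/well by doubling time, held 24 h, then time-zero plates were TCA-fixed. Five concentrations (10-fold or half-log dilutions of DMSO stocks) were applied for 48 h at 37 °C, 5% CO2. Cells were fixed with cold TCA (10% final adherent, 16% suspension) and stained with 0.4% SRB. Bound dye was dissolved in 10 mM Tris and read at 515 nm. GI50, TGI and LC50 were calculated per line.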

[2] = tested on: SK-OV-3; experiment: Cytotoxicity against human SKOV3 cells assessed as cellular growth at 10 uM after 48 hrs by SRB assay
Method in brief: (§2)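 NCI-60 panel lines grown in RPMI 1640 with 5% FBS and 2 mM L-glutamine. Plated at 5000–40,000 cells/well and preincubated 24 h at 37 °C, 5% CO₂, with time-zero plates fixed in TCA. Compounds, dissolved in DMSO and diluted in medium, were applied for 48 h. Cells were TCA-fixed (10% final for adherent, 16% for suspension) and stained with 0.4% SRB in 1% acetic acid. Dye was solubilised in 10 mM Tris base and read at 515 nm; growth was expressed as a percentage of untreated control.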

[3] = tested on: HOP-62; experiment: Antitumor activity against human HOP62 cells after 48 hrs by SRB assay; settings: HOP-62, 48 h; for CC50: read-out: LC50 (the source's name); method in brief: as §1
[4] = tested on: CAKI-1; experiment: Cytotoxicity against human Caki1 cells assessed as cellular growth at 10 uM after 48 hrs by SRB assay
Method in brief: (§3)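 NCI60 single-dose screen of cells in RPMI 1640 with 5% FBS and 2 mM L-glutamine, preincubated 24 h at 37 °C, 5% CO₂. Cells were then exposed 48 h to compound added from DMSO stock. TCA-fixed, stained with 0.4% SRB in 1% acetic acid, dye solubilised in 10 mM Tris base and read at 515 nm. Growth is given as percent of untreated control.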

[5] = tested on: SF-295; experiment: Cytotoxicity against human SF295 cells assessed as cellular growth at 10 uM after 48 hrs by SRB assay; method in brief: as §2
[6] = tested on: UO-31; experiment: Cytotoxicity against human UO31 cells assessed as cellular growth at 10 uM after 48 hrs by SRB assay; method in brief: as §2
[7] = tested on: U-251; experiment: Antitumor activity against human U251 cells after 48 hrs by SRB assay; settings: U-251, 48 h; for CC50: read-out: LC50 (the source's name)
Method in brief: (§4)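 NCI60 panel cells grown in RPMI 1640 with 5% FBS and 2 mM L-glutamine, plated at 5000–40,000 cells/well and preincubated 24 h at 37 °C, 5% CO₂. Compound was added from DMSO at five concentrations, 10-fold or 1/2 log dilutions, then incubated 48 h.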

[8] = tested on: RXF 393; experiment: Antitumor activity against human RXF393 cells after 48 hrs by SRB assay; settings: RXF 393, 48 h; for CC50: read-out: LC50 (the source's name); method in brief: as §1
[9] = tested on: HCT-15; experiment: Cytotoxicity against human HCT15 cells assessed as cellular growth at 10 uM after 48 hrs by SRB assay; method in brief: as §3
[10] = tested on: SF-295; experiment: Antitumor activity against human SF295 cells after 48 hrs by SRB assay; settings: SF-295, 48 h; method in brief: as §1
[11] = tested on: TK-10; experiment: Cytotoxicity against human TK10 cells assessed as cellular growth at 10 uM after 48 hrs by SRB assay; method in brief: as §2
[12] = tested on: COLO 205; experiment: Cytotoxicity against human COLO205 cells assessed as cellular growth at 10 uM after 48 hrs by SRB assay; method in brief: as §3
[13] = tested on: U-251; experiment: Cytotoxicity against human U251 cells assessed as cellular growth at 10 uM after 48 hrs by SRB assay; method in brief: as §2
[14] = tested on: UACC-62; experiment: Antitumor activity against human UACC62 cells after 48 hrs by SRB assay; settings: UACC-62, 48 h; method in brief: as §4
[15] = tested on: SK-MEL-5; experiment: Cytotoxicity against human SK-MEL-5 cells assessed as cellular growth at 10 uM after 48 hrs by SRB assay; method in brief: as §2
[16] = tested on: MDA-MB-468; experiment: Cytotoxicity against human MDA-MB-468 cells assessed as cellular growth at 10 uM after 48 hrs by SRB assay; method in brief: as §2
[17] = tested on: UACC-257; experiment: Antitumor activity against human UACC257 cells after 48 hrs by SRB assay; settings: UACC-257, 48 h; method in brief: as §4
[18] = tested on: HCT-116; experiment: Antitumor activity against human HCT116 cells after 48 hrs by SRB assay; settings: HCT-116, 48 h; method in brief: as §1
[19] = tested on: SNB-75; experiment: Antitumor activity against human SNB75 cells after 48 hrs by SRB assay; settings: SNB-75, 48 h; for CC50: read-out: LC50 (the source's name); method in brief: as §4
[20] = tested on: SK-MEL-28; experiment: Antitumor activity against human SK-MEL-28 cells after 48 hrs by SRB assay; settings: SK-MEL-28, 48 h; for CC50: read-out: pLC50 (the source's name) (converted); method in brief: as §4
[21] = tested on: SF-268; experiment: Antitumor activity against human SF268 cells after 48 hrs by SRB assay; settings: SF-268, 48 h; for CC50: read-out: pLC50 (the source's name) (converted); method in brief: as §1
[22] = Antitumor activity against human Hs 578T cells after 48 hrs by SRB assay; settings: for CC50: read-out: LC50 (the source's name); method in brief: as §1
[23] = tested on: KM12; experiment: Cytotoxicity against human KM12 cells assessed as cellular growth at 10 uM after 48 hrs by SRB assay; method in brief: as §3
[24] = read-out: LC50 (the source's name)
[25] = read-out: pLC50 (the source's name) (converted)

## COc1cc(/C(=C2\O[C@@H]([C@H]3COC(C)(C)O3)[C@H]3OC(C)(C)O[C@@H]23)c2ccc3ccccc3c2)cc(OC)c1OC
[1]; read-out: GI50
  GI50: 6.97 µM
[1]; [24]
  CC50: > 100 µM
[1]; read-out: TGI
  TGI: > 100 µM
[1]; read-out: pGI50 (converted)
  GI50: 6.92 µM
[1]; [25]
  CC50: > 100 µM
[1]; read-out: pTGI (converted)
  TGI: > 100 µM
[2]
  Activity: 51.39%
[3]
  GI50: 9.78 µM
  TGI: 31.4 µM
  CC50: 99.8 µM
[4]
  Activity: 38.73%
[5]
  Activity: 48.59%
[6]
  Activity: 46.81%
[7]
  GI50: 3.12 µM
  TGI: 11.8 µM
  CC50: > 100 µM
[8]
  GI50: 2.54 µM
  TGI: 5.99 µM
  CC50: 32.6 µM
[9]
  Activity: 59.71%
[10]; read-out: GI50
  GI50: 6.92 µM
[10]; [24]
  CC50: > 100 µM
[10]; read-out: TGI
  TGI: 52.1 µM
[10]; read-out: pGI50 (converted)
  GI50: 6.92 µM
[10]; [25]
  CC50: > 100 µM
[10]; read-out: pTGI (converted)
  TGI: 52.5 µM
[11]
  Activity: 22.74%
[12]
  Activity: 66.91%
[13]
  Activity: 18%
[14]; read-out: GI50
  GI50: 7.13 µM
[14]; [24]
  CC50: > 100 µM
[14]; read-out: TGI
  TGI: 67.9 µM
[14]; read-out: pGI50 (converted)
  GI50: 3.31 µM
[14]; [25]
  CC50: > 100 µM
[14]; read-out: pTGI (converted)
  TGI: 67.6 µM
[15]
  Activity: 38.25%
[16]
  Activity: 51.21%
[17]; read-out: GI50
  GI50: 4.28 µM
[17]; [24]
  CC50: > 100 µM
[17]; read-out: TGI
  TGI: 23.8 µM
[17]; read-out: pGI50 (converted)
  GI50: 4.27 µM
[17]; [25]
  CC50: > 100 µM
[17]; read-out: pTGI (converted)
  TGI: 24 µM
[18]
  GI50: 2.51 µM
  LC50 (concentration giving 50% net cell kill): 20.6 µM
  TGI: 5.7 µM
[19]
  GI50: 2.89 µM
  TGI: 7.44 µM
  CC50: > 100 µM
[20]
  LC50 (50% lethal concentration): > 100 µM
  CC50: > 100 µM
[20]; read-out: GI50
  GI50: 2.86 µM
[20]; read-out: TGI
  TGI: 96.5 µM
[20]; read-out: pGI50 (converted)
  GI50: 2.88 µM
[20]; read-out: pTGI
  TGI: > 100 µM
[21]
  LC50 (concentration killing 50% of cells relative to time zero): > 100 µM
  CC50: > 100 µM
[21]; read-out: GI50
  GI50: 3.13 µM
[21]; read-out: TGI
  TGI: 15.9 µM
[21]; read-out: pGI50 (converted)
  GI50: 3.09 µM
[21]; read-out: pTGI (converted)
  TGI: > 100 µM
[22]
  GI50: 4.44 µM
  TGI: 53.4 µM
  CC50: > 100 µM
[23]
  Activity: 33.42%

## COc1ccc(/C(=C2/O[C@@H]([C@H]3COC(C)(C)O3)[C@H]3OC(C)(C)O[C@@H]23)c2cc(OC)c(OC)c(OC)c2)cc1O
[1]; [24]
  CC50: > 100 µM
[1]; read-out: TGI
  TGI: > 100 µM
[1]; read-out: pGI50 (converted)
  GI50: 17.8 µM
[1]; [25]
  CC50: > 100 µM
[1]; read-out: pTGI (converted)
  TGI: > 100 µM
[2]
  Activity: 36.02%
[3]
  GI50: 5.93 µM
  TGI: 25.5 µM
  CC50: 96.8 µM
[4]
  Activity: 93.05%
[5]
  Activity: 85.23%
[6]
  Activity: 49.1%
[7]
  GI50: 3.84 µM
  TGI: 48.2 µM
  CC50: > 100 µM
[8]
  GI50: 2.12 µM
  TGI: 5.89 µM
  CC50: 29.8 µM
[9]
  Activity: 26.94%
[10]; read-out: GI50
  GI50: 7 µM
[10]; [24]
  CC50: > 100 µM
[10]; read-out: TGI
  TGI: 37.3 µM
[10]; read-out: pGI50 (converted)
  GI50: 6.92 µM
[10]; [25]
  CC50: > 100 µM
[10]; read-out: pTGI (converted)
  TGI: 23.4 µM
[11]
  Activity: 109.18%
[12]
  Activity: 120.76%
[13]
  Activity: 46.2%
[14]; read-out: GI50
  GI50: 5.79 µM
[14]; [24]
  CC50: > 100 µM
[14]; read-out: TGI
  TGI: > 100 µM
[14]; read-out: pGI50 (converted)
  GI50: 57.5 µM
[14]; [25]
  CC50: > 100 µM
[14]; read-out: pTGI (converted)
  TGI: > 100 µM
[15]
  Activity: 59.59%
[16]
  Activity: 96.42%
[17]; read-out: GI50
  GI50: > 1 µM
[17]; [24]
  CC50: > 100 µM
[17]; read-out: TGI
  TGI: > 100 µM
[17]; read-out: pGI50 (converted)
  GI50: 100 µM
[17]; [25]
  CC50: > 100 µM
[17]; read-out: pTGI (converted)
  TGI: > 100 µM
[18]
  GI50: 4.14 µM
  LC50 (concentration giving 50% net cell kill): > 100 µM
  TGI: > 100 µM
[19]
  GI50: 1.8 µM
  TGI: 6.31 µM
  CC50: 53.5 µM
[20]
  LC50 (50% lethal concentration): > 100 µM
  CC50: > 100 µM
[20]; read-out: GI50
  GI50: 5.45 µM
[20]; read-out: TGI
  TGI: > 100 µM
[20]; read-out: pGI50 (converted)
  GI50: 5.5 µM
[20]; read-out: pTGI
  TGI: > 100 µM
[21]
  LC50 (concentration killing 50% of cells relative to time zero): > 100 µM
  CC50: > 100 µM
[21]; read-out: GI50
  GI50: 6.95 µM
[21]; read-out: TGI
  TGI: 31.4 µM
[21]; read-out: pGI50 (converted)
  GI50: 6.92 µM
[21]; read-out: pTGI (converted)
  TGI: 31.6 µM
[22]
  GI50: 2.83 µM
  TGI: 7.88 µM
  CC50: > 100 µM
[23]
  Activity: 26.71%
